Reference: PMC3612139 (Bioorganic chemistry, 2013)

Tested on: HL-60 promyelocytes
Assay: HL-60 differentiation
Assay type: cell-based
Conditions: Homo sapiens, HL-60, read-out: HL-60 differentiation EC50
Method in brief: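 Differentiation of HL-60 promyelocytes to monocytes, scored as the percentage of cells reducing nitro blue tetrazolium. EC50 taken from dose–response curves as the concentration giving 50% maturation. Ratio is the average of test compound EC50 over 1α,25-(OH)2D3 EC50. Run in duplicate on at least two occasions.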

Q: `C=C1/C(=C\C=C2/CCC[C@]3(C)[C@@H]([C@H](C)CCCC(C)(C)O)CC[C@@H]23)C[C@@H](O)C[C@@H]1O` [Compound 1, 1α,25-Dihydroxyvitamin D3] was tested. Which EC50 did it give?
A: The EC50 was 2 nM.
